Results published in ChEMBL document CHEMBL1250442, “Inhibiting gene expression at transcription start sites in chromosomal DNA with antigene RNAs” (Nat Chem Biol, 2005).
Activity calls are given as the source filed them. No cut-off for these calls is given here.

Key:
[1] = system: T47D; test: Effect of DNA methylation at (+379) CpG site near PR-B transcription start site (-9) in human T47D cells by sodium bisulfite sequencing analysis; assay type: functional, cell-based
Outline: (§1)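 T47D cells grown in RPMI-1640 with 10% FBS, 0.5% NEAA, insulin and P/S at 37 °C, 5% CO2. They were plated at 80,000 cells/well 2 days before lipid transfection with 25 nM or 100 nM duplex, with medium changed at 24 h. Cells were harvested 5 days post-transfection. 100 ng bisulfite-treated DNA was PCR-amplified, and products were TA-cloned. 5–15 colonies per plate were sequenced.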

[2] = system: T47D; test: Effect of DNA methylation at (+190) CpG site near PR-B transcription start site (-9) in human T47D cells by sodium bisulfite sequencing analysis; assay type: functional, cell-based; outline: as §1
[3] = system: T47D; test: Inhibition of PR-A gene expression in human T47D cells by syber green assay; assay type: functional, cell-based
Outline: (§2)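 T47D cells plated at 80,000/well without antibiotics two days before Oligofectamine transfection with agRNA duplex (25 or 100 nM final); medium changed at 24 h, harvest day 5 unless stated otherwise. TRIzol total RNA; PR mRNA by real-time PCR with SYBR Green: 50 °C 2 min, 95 °C 10 min, 40 cycles 95 °C 15 s/60 °C 1 min.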

[4] = system: T47D; test: Inhibition of PR-A gene expression in human T47D cells harboring inactive DNA methyltransferase-1 at 25 nM by syber green assay; assay type: functional, cell-based
[5] = system: T47D; test: Effect of DNA methylation at (+337) CpG site near PR-B transcription start site (-9) in human T47D cells by sodium bisulfite sequencing analysis; assay type: functional, cell-based; outline: as §1
[6] = system: T47D; test: Effect of DNA methylation at (+166) CpG site near PR-B transcription start site (-9) in human T47D cells by sodium bisulfite sequencing analysis; assay type: functional, cell-based; outline: as §1
[7] = system: T47D; test: Effect of DNA methylation at (+20) CpG site near PR-B transcription start site (-9) in human T47D cells by sodium bisulfite sequencing analysis; assay type: functional, cell-based; outline: as §1
[8] = system: T47D; test: Effect of DNA methylation at (+356) CpG site near PR-B transcription start site (-9) in human T47D cells by sodium bisulfite sequencing analysis; assay type: functional, cell-based; outline: as §1
[9] = system: T47D; test: Inhibition of PR-A gene expression in human T47D cells at 25 nM in presence of 4 uM of 5-aza-Dc
[10] = system: T47D; test: Effect of DNA methylation at (+267) CpG site near PR-B transcription start site (-9) in human T47D cells by sodium bisulfite sequencing analysis; assay type: functional, cell-based; outline: as §1
[11] = system: T47D; test: Inhibition of PR-B mRNA gene expression in human T47D cells at 100 nM by syber green assay; assay type: functional
Outline: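 T47D cells in RPMI-1640 with 10% FBS, NEAA, insulin, 37 °C, 5% CO2. Plated two days before transfection without antibiotics. Oligofectamine-mediated duplex RNA transfection at 100 nM final, medium changed at 24 h, harvest five days post-transfection. Total RNA extracted with TRIzol. hPR mRNA quantified by SYBR Green qPCR: 50 °C 2 min, 95 °C 10 min, then 40 cycles of 95 °C 15 s / 60 °C 1 min.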

[12] = system: T47D; test: Inhibition of PR-B gene expression in human T47D cells at 25 nM in presence of 4 uM of 5-aza-Dc
[13] = system: T47D; test: Effect of DNA methylation at (+362) CpG site near PR-B transcription start site (-9) in human T47D cells by sodium bisulfite sequencing analysis; assay type: functional, cell-based; outline: as §1
[14] = system: T47D; test: Inhibition of PR-A mRNA gene expression in human T47D cells at 100 nM by syber green assay; assay type: functional; outline: as §2
[15] = system: T47D; test: Effect of DNA methylation at (+398) CpG site near PR-B transcription start site (-9) in human T47D cells by sodium bisulfite sequencing analysis; assay type: functional, cell-based; outline: as §1
[16] = system: T47D; test: Effect of DNA methylation at (+335) CpG site near PR-B transcription start site (-9) in human T47D cells by sodium bisulfite sequencing analysis; assay type: functional, cell-based; outline: as §1
[17] = system: T47D; test: Effect of DNA methylation at (+112) CpG site near PR-B transcription start site (-9) in human T47D cells by sodium bisulfite sequencing analysis; assay type: functional, cell-based; outline: as §1
[18] = system: T47D; test: Inhibition of PR-B gene expression in human T47D cells at 25 nM by syber green assay; assay type: functional; outline: as §2
[19] = system: T47D; test: Effect of DNA methylation at (+353) CpG site near PR-B transcription start site (-9) in human T47D cells by sodium bisulfite sequencing analysis; assay type: functional, cell-based; outline: as §1
[20] = system: T47D; test: Effect of DNA methylation at (+45) CpG site near PR-B transcription start site (-9) in human T47D cells by sodium bisulfite sequencing analysis; assay type: functional, cell-based
Outline: (§3)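 T47D cells (RPMI-1640, 10% FBS, NEAA, insulin; 37 °C, 5% CO2) transfected with agRNA duplexes via Oligofectamine, medium changed at 24 h. Genomic DNA bisulphite-treated, regions around AR and hPR-B start sites PCR-amplified (HotStarTaq, 100 ng treated DNA), gel-purified, TOPO TA cloned; 5–15 colonies per plate miniprepped and sequenced.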

[21] = system: T47D; test: Effect of DNA methylation at (+41) CpG site near PR-B transcription start site (-9) in human T47D cells by sodium bisulfite sequencing analysis; assay type: functional, cell-based; outline: as §3
[22] = system: T47D; test: Effect of DNA methylation at (+225) CpG site near PR-B transcription start site (-9) in human T47D cells by sodium bisulfite sequencing analysis; assay type: functional, cell-based; outline: as §1
[23] = system: T47D; test: Effect of DNA methylation at (-112) CpG site near PR-B transcription start site (-9) in human T47D cells by sodium bisulfite sequencing analysis; assay type: functional, cell-based; outline: as §3
[24] = system: T47D; test: Effect of DNA methylation at (-46) CpG site near PR-B transcription start site (-9) in human T47D cells by sodium bisulfite sequencing analysis; assay type: functional, cell-based; outline: as §3
[25] = system: T47D; test: Effect of DNA methylation at (+149) CpG site near PR-B transcription start site (-9) in human T47D cells by sodium bisulfite sequencing analysis; assay type: functional, cell-based; outline: as §1
[26] = system: T47D; test: Inhibition of PR-B gene expression in human T47D cells harboring inactive DNA methyltransferase-1 at 25 nM by syber green assay; assay type: functional, cell-based
[27] = system: T47D; test: Effect of DNA methylation at (+319) CpG site near PR-B transcription start site (-9) in human T47D cells by sodium bisulfite sequencing analysis; assay type: functional, cell-based; outline: as §1
[28] = system: T47D; test: Cytotoxicity against human T47D cells assessed as effect on cellular morphology; assay type: cell-based
[29] = system: T47D; test: Effect of DNA methylation at (+295) CpG site near PR-B transcription start site (-9) in human T47D cells by sodium bisulfite sequencing analysis; assay type: functional, cell-based; outline: as §1
[30] = system: T47D; test: Inhibition of PR-B gene expression in human T47D cells by syber green assay; assay type: functional, cell-based; outline: as §2
[31] = system: T47D; test: Effect of DNA methylation at (-75) CpG site near PR-B transcription start site (-9) in human T47D cells by sodium bisulfite sequencing analysis; assay type: functional, cell-based; outline: as §3
[32] = system: T47D; test: Effect of DNA methylation at (+125) CpG site near PR-B transcription start site (-9) in human T47D cells by sodium bisulfite sequencing analysis; assay type: functional, cell-based; outline: as §1
[33] = system: T47D; test: Inhibition of PR-A gene expression in human T47D cells at 25 nM by syber green assay in presence of 10 nM estradiol; assay type: functional, cell-based
[34] = system: T47D; test: Inhibition of PR-A gene expression in human T47D cells at 25 nM by syber green assay; assay type: functional; outline: as §2
[35] = system: T47D; test: Effect of DNA methylation at (+107) CpG site near PR-B transcription start site (-9) in human T47D cells by sodium bisulfite sequencing analysis; assay type: functional, cell-based; outline: as §1
[36] = system: T47D; test: Effect of DNA methylation at (+173) CpG site near PR-B transcription start site (-9) in human T47D cells by sodium bisulfite sequencing analysis; assay type: functional, cell-based; outline: as §1
[37] = system: T47D; test: Effect of DNA methylation at (+162) CpG site near PR-B transcription start site (-9) in human T47D cells by sodium bisulfite sequencing analysis; assay type: functional, cell-based; outline: as §1
[38] = system: T47D; test: Inhibition of PR-B gene expression in human T47D cells at 25 nM by syber green assay in presence of 10 nM estradiol; assay type: functional, cell-based
[39] = system: T47D; test: Effect of DNA methylation at (+216) CpG site near PR-B transcription start site (-9) in human T47D cells by sodium bisulfite sequencing analysis; assay type: functional, cell-based; outline: as §1
[40] = system: T47D; test: Effect of DNA methylation at (-23) CpG site near PR-B transcription start site (-9) in human T47D cells by sodium bisulfite sequencing analysis; assay type: functional, cell-based; outline: as §3

Cc1cn(CC(=O)N(CCNC(=O)CN(CCNC(=O)CN(CCNC(=O)CN(CCNC(=O)CN(CCNC(=O)CN(CCNC(=O)CN(CCNC(=O)CN(CCNC(=O)CN(CCNC(=O)CN(CCNC(=O)CN(CCNC(=O)CN(CCNC(=O)CN(CCNC(=O)CN(CCNC(=O)CN(CCNC(=O)CN(CCNC(=O)CN(CCNC(=O)CN(CCNC(=O)CN(CCNC(=O)CN(CCNC(=O)CN)C(=O)Cn2ccc(=O)[nH]c2=O)C(=O)Cn2cnc3c(=O)[nH]c(N)nc32)C(=O)Cn2ccc(=O)[nH]c2=O)C(=O)Cn2ccc(N)nc2=O)C(=O)Cn2ccc(=O)[nH]c2=O)C(=O)Cn2cnc3c(=O)[nH]c(N)nc32)C(=O)Cn2cnc3c(=O)[nH]c(N)nc32)C(=O)Cn2ccc(N)nc2=O)C(=O)Cn2ccc(N)nc2=O)C(=O)Cn2cnc3c(N)ncnc32)C(=O)Cn2cnc3c(=O)[nH]c(N)nc32)C(=O)Cn2ccc(=O)[nH]c2=O)C(=O)Cn2ccc(N)nc2=O)C(=O)Cn2ccc(N)nc2=O)C(=O)Cn2cnc3c(N)ncnc32)C(=O)Cn2ccc(N)nc2=O)C(=O)Cn2cnc3c(N)ncnc32)C(=O)Cn2cnc3c(=O)[nH]c(N)nc32)C(=O)Cn2ccc(N)nc2=O)CC(=O)NCCN(CC(=O)NCC(=O)O)C(=O)Cn2cc(C)c(=O)[nH]c2=O)c(=O)[nH]c1=O
Activity [1]: inactive | Activity [2]: inactive | IC50 [3]: 2.5 nM | inhibition [4]: Active | Activity [5]: inactive | Activity [6]: inactive | Activity [7]: inactive | Activity [8]: inactive | inhibition [9]: Active | Activity [10]: inactive | inhibition at 0.1 µM [11]: 100% | inhibition [12]: Active | Activity [13]: inactive | inhibition at 0.1 µM [14]: 95% | Activity [15]: inactive | Activity [16]: inactive | Activity [17]: inactive | inhibition at 0.025 µM [18]: 88% | Activity [19]: inactive | Activity [20]: inactive | Activity [21]: inactive | Activity [22]: inactive | Activity [23]: inactive | Activity [24]: inactive | Activity [25]: inactive | inhibition [26]: Active | Activity [27]: inactive | Activity [28]: Non-toxic | Activity [29]: inactive | IC50 [30]: 2.5 nM | Activity [31]: inactive | Activity [32]: inactive | inhibition [33]: Active | inhibition at 0.025 µM [34]: 79% | Activity [35]: inactive | Activity [36]: inactive | Activity [37]: inactive | inhibition [38]: Active | Activity [39]: inactive | Activity [40]: inactive
